Measurements from ChEMBL document CHEMBL1130349, “Synthesis and structure-activity relationships of a new model of arylpiperazines. 3.1 2-[omega-(4-arylpiperazin-1-yl)alkyl]perhydropyrrolo- [1,2-c]imidazoles and -perhydroimidazo[1,5-a]pyridines: study of the influence of the terminal amide fragment on 5-HT1A affinity/selectivity” (J Med Chem, 1997).

What was measured:
[1] = biological target: T1, Alpha-1A adrenergic receptor (Rattus norvegicus, UniProt P43140); experiment: Binding affinities against Alpha-1 adrenergic receptor (alpha1 adrenoceptor) using [3H]prazosin as radioligand in rat cerebral cortex membrane; type: cell membranes
T1 sequence (P43140 whole entry): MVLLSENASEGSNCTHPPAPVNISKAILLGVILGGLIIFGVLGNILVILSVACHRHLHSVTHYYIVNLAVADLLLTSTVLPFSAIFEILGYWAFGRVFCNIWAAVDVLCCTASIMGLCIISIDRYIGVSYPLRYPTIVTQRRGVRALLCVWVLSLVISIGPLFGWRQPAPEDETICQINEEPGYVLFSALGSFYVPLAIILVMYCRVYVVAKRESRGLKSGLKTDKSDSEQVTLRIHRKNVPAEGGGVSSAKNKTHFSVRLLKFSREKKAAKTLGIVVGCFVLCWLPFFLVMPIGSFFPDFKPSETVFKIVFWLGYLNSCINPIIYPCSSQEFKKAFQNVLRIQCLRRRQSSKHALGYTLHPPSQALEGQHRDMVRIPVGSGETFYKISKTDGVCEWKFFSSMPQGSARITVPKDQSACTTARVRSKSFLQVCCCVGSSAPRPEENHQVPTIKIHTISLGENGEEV
In short: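 Radioligand binding run by a cited earlier method; values are means ± SEM of two to four experiments, each in triplicate.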

[2] = Selectivity ratio of serotonin and alpha receptor; parameters: reference not given here
[3] = biological target: T2, 5-hydroxytryptamine receptor 1A (Rattus norvegicus, UniProt P19327); experiment: Binding affinities against 5-hydroxytryptamine 1A receptor using [3H]8-OH-DPAT as radioligand in rat cerebral cortex membrane; type: cell membranes
T2 sequence (P19327 whole entry): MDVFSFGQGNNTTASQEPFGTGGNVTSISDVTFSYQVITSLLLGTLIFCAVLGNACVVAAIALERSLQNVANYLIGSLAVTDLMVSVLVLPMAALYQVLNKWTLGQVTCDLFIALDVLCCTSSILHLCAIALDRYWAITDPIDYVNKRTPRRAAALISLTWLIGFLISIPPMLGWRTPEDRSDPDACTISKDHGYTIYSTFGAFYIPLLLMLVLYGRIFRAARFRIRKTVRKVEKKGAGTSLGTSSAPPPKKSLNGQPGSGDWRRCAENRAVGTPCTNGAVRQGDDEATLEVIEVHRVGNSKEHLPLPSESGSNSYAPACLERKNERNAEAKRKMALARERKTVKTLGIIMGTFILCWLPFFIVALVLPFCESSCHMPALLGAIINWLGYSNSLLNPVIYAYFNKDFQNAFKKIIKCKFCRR
In short: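 Rat cerebral cortex homogenised in ice-cold 50 mM Tris-HCl (pH 7.7), washed twice, preincubated 10 min at 37 °C. Membranes (~1 mg protein) incubated 15 min at 37 °C with 0.6 nM [3H]-8-OH-DPAT across several competitor concentrations. Nonspecific binding defined by 10 μM 5-HT. Two to four experiments, each in triplicate.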

Q: What does the source list for FC(F)(F)c1cccc(N2CCN(CCCCN3CC4CCCCN4C3)CC2)c1 (stereo not given)?
A: Ki [1]: 0.115 µM; Ki ratio [2]: 7.5; Ki [3]: 0.0153 µM

Q: For O=C1C2CCCCN2C(=O)N1CCCN1CCN(c2cccc(C(F)(F)F)c2)CC1 (stereo not given), which Ki [1] is on record?
A: Its Ki is 0.0904 µM.

Q: And the Ki ratio [2]?
A: Its Ki ratio is 15.9.

Q: Which Ki [1] does the source give for O=C1C2CCCCN2C(=O)N1CCCCN1CCN(c2cccc(C(F)(F)F)c2)CC1 (stereo not given) here?
A: Its Ki is 0.0724 µM.

Q: What about the Ki ratio [2] of the same compound?
A: Its Ki ratio is 7.3.

Q: For COc1ccccc1N1CCN(CCCN2C(=O)C3CCCN3C2=O)CC1 (stereo not given), which Ki [1] is on record?
A: Its Ki is 0.0031 µM.

Q: And the Ki ratio [2]?
A: Its Ki ratio is 0.7.

Q: For COc1ccccc1N1CCN(CCCN2C(=O)C3CCCCN3C2=O)CC1 (stereo not given), which Ki [1] is on record?
A: The Ki was 0.0099 µM.

Q: What about the Ki ratio [2] of the same compound?
A: The Ki ratio was 2.4.

Q: What does the source list for FC(F)(F)c1cccc(N2CCN(CCCCN3CC4CCCN4C3)CC2)c1 (stereo not given)?
A: Ki [1]: 0.24 µM; Ki ratio [2]: 19.5; Ki [3]: 0.0123 µM

Q: Which Ki [1] does the source give for O=C1C2CCCCN2C(=O)N1CCCCN1CCN(c2cccc(Cl)c2)CC1 (stereo not given) here?
A: The Ki was 0.0121 µM.

Q: And the Ki ratio [2]?
A: Its Ki ratio is 1.7.

Q: Which Ki [1] does the source give for COc1ccccc1N1CCN(CCCCN2CC3CCCCN3C2)CC1 (stereo not given) here?
A: The Ki was 0.045 µM.

Q: What about the Ki ratio [2] of the same compound?
A: Its Ki ratio is 8.8.

Q: And the Ki [3]?
A: The Ki was 0.0051 µM.

Q: For O=C1C2CCCN2C(=O)N1CCCCN1CCN(c2cccc(Cl)c2)CC1 (stereo not given), which Ki [1] is on record?
A: Its Ki is 0.0096 µM.

Q: And the Ki ratio [2]?
A: The Ki ratio was 0.8.

Q: Which Ki [1] does the source give for FC(F)(F)c1cccc(N2CCN(CCCN3CC4CCCCN4C3)CC2)c1 (stereo not given) here?
A: The Ki was 0.278 µM.

Q: What about the Ki ratio [2] of the same compound?
A: The Ki ratio was 11.4.

Q: And the Ki [3]?
A: The Ki was 0.0243 µM.

Q: What does the source list for COc1ccccc1N1CCN(CCCCN2C(=O)C3CCCCN3C2=O)CC1 (stereo not given)?
A: Ki [1]: 0.0086 µM; Ki ratio [2]: 1

Q: With O=C1C2CCCN2C(=O)N1CCCN1CCN(c2cccc(C(F)(F)F)c2)CC1 (stereo not given) as the compound, how does the Ki [1] read?
A: The Ki was 0.109 µM.

Q: And the Ki ratio [2]?
A: The Ki ratio was 28.7.

Q: Which results are given for COc1ccccc1N1CCN(CCCN2CC3CCCCN3C2)CC1 (stereo not given)?
A: Ki [1]: 0.218 µM; Ki ratio [2]: 15.7; Ki [3]: 0.0139 µM

Q: What does the source list for COc1ccccc1N1CCN(CCCCN2C(=O)C3CCCN3C2=O)CC1 (stereo not given)?
A: Ki [1]: 0.0083 µM; Ki ratio [2]: 1.5

Q: What does the source list for FC(F)(F)c1cccc(N2CCN(CCCN3CC4CCCN4C3)CC2)c1 (stereo not given)?
A: Ki [1]: 0.363 µM; Ki ratio [2]: 12.5; Ki [3]: 0.0291 µM

Q: Which Ki [1] does the source give for O=C1C2CCCN2C(=O)N1CCCCN1CCN(c2cccc(C(F)(F)F)c2)CC1 (stereo not given) here?
A: Its Ki is 0.0649 µM.

Q: What about the Ki ratio [2] of the same compound?
A: The Ki ratio was 27.

Q: Which Ki [1] does the source give for Clc1cccc(N2CCN(CCCCN3CC4CCCN4C3)CC2)c1 (stereo not given) here?
A: Its Ki is 0.0649 µM.

Q: What about the Ki ratio [2] of the same compound?
A: The Ki ratio was 2.3.

Q: And the Ki [3]?
A: The Ki was 0.0281 µM.

Q: Which results are given for Clc1cccc(N2CCN(CCCCN3CC4CCCCN4C3)CC2)c1 (stereo not given)?
A: Ki [1]: 0.0643 µM; Ki ratio [2]: 2.6; Ki [3]: 0.0243 µM

Q: With COc1ccccc1N1CCN(CCCCN2CC3CCCN3C2)CC1 (stereo not given) as the compound, how does the Ki [1] read?
A: Its Ki is 0.0726 µM.

Q: What about the Ki ratio [2] of the same compound?
A: Its Ki ratio is 4.1.

Q: What about the Ki [3] of the same compound?
A: The Ki was 0.0175 µM.

Q: What does the source list for COc1ccccc1N1CCN(CCCN2CC3CCCN3C2)CC1 (stereo not given)?
A: Ki [1]: 0.323 µM; Ki ratio [2]: 26; Ki [3]: 0.0122 µM
